Data reported in ChEMBL document CHEMBL1926642, “Relevance of the C-5 position to schweinfurthin induced cytotoxicity” (2011).

Experiments:
Assay type in all cases: functional
CCRF-CEM = test: Growth inhibition of human CCRF-CEM cells after 48 hrs by sulforhodamine B assay; settings: for TGI: read-out: pTGI (converted)
HL-60(TB) = test: Growth inhibition of human HL-60(TB) cells after 48 hrs by sulforhodamine B assay; settings: HL-60, 48 h; for CC50: read-out: pLC50 (the source's name) (converted); for TGI: read-out: pTGI (converted)
Outline: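 Run in the NCI 60 cell-line screen as the full 5-dose assay that follows initial single-dose testing; GI50 is read from the dose series.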

K562 = test: Growth inhibition of human K562 cells after 48 hrs by sulforhodamine B assay; settings: K562, 48 h
RPMI-8226 = test: Growth inhibition of human RPMI8226 cells after 48 hrs by sulforhodamine B assay; settings: RPMI-8226, 48 h; for TGI: read-out: pTGI (converted)
EKVX = test: Growth inhibition of human EKVX cells after 48 hrs by sulforhodamine B assay; settings: for TGI: read-out: pTGI (converted)
HOP-92 = test: Growth inhibition of human HOP92 cells after 48 hrs by sulforhodamine B assay; settings: HOP-92, 48 h; for TGI: read-out: pTGI (converted)
NCI-H23 = test: Growth inhibition of human NCI-H23 cells after 48 hrs by sulforhodamine B assay; settings: NCI-H23, 48 h; for TGI: read-out: pTGI (converted)
A549 = test: Growth inhibition of human A549 cells after 48 hrs by sulforhodamine B assay; settings: A549, 48 h; for TGI: read-out: pTGI (converted)
NCI-H460 = test: Growth inhibition of human NCI-H460 cells after 48 hrs by sulforhodamine B assay; settings: NCI-H460, 48 h; for TGI: read-out: pTGI (converted)
HCT-116 = test: Growth inhibition of human HCT116 cells after 48 hrs by sulforhodamine B assay; settings: HCT-116, 48 h; for TGI: read-out: pTGI (converted)
SF-268 = test: Growth inhibition of human SF268 cells after 48 hrs by sulforhodamine B assay; settings: SF-268, 48 h; for TGI: read-out: pTGI (converted)
SF-295 = test: Growth inhibition of human SF295 cells after 48 hrs by sulforhodamine B assay; settings: SF-295, 48 h; for TGI: read-out: pTGI (converted)
SF-539 = test: Growth inhibition of human SF539 cells after 48 hrs by sulforhodamine B assay; settings: SF-539, 48 h; for TGI: read-out: pTGI (converted)
SNB-19 = test: Growth inhibition of human SNB19 cells after 48 hrs by sulforhodamine B assay; settings: SNB-19, 48 h; for TGI: read-out: pTGI (converted)
SNB-75 = test: Growth inhibition of human SNB75 cells after 48 hrs by sulforhodamine B assay; settings: SNB-75, 48 h; for TGI: read-out: pTGI (converted)
Malme-3M = test: Growth inhibition of human MALME-3M cells after 48 hrs by sulforhodamine B assay; settings: for TGI: read-out: pTGI (converted)
MDA-MB-435 = test: Growth inhibition of human MDA-MB-435 cells after 48 hrs by sulforhodamine B assay; settings: MDA-MB-435, 48 h; for TGI: read-out: pTGI (converted)
SK-MEL-28 = test: Growth inhibition of human SK-MEL-28 cells after 48 hrs by sulforhodamine B assay; settings: SK-MEL-28, 48 h; for CC50: read-out: pLC50 (the source's name) (converted); for TGI: read-out: pTGI (converted)
UACC-257 = test: Growth inhibition of human UACC257 cells after 48 hrs by sulforhodamine B assay; settings: UACC-257, 48 h; for TGI: read-out: pTGI (converted)
OVCAR-5 = test: Growth inhibition of human OVCAR5 cells after 48 hrs by sulforhodamine B assay; settings: OVCAR-5, 48 h; for TGI: read-out: pTGI (converted)
OVCAR-8 = test: Growth inhibition of human OVCAR8 cells after 48 hrs by sulforhodamine B assay; settings: OVCAR-8, 48 h; for TGI: read-out: pTGI (converted)
SK-OV-3 = test: Growth inhibition of human SKOV3 cells after 48 hrs by sulforhodamine B assay; settings: SK-OV-3, 48 h; for TGI: read-out: pTGI (converted)
UO-31 = test: Growth inhibition of human UO31 cells after 48 hrs by sulforhodamine B assay; settings: UO-31, 48 h; for TGI: read-out: pTGI (converted)
PC-3 = test: Growth inhibition of human PC3 cells after 48 hrs by sulforhodamine B assay; settings: PC-3, 48 h; for CC50: read-out: pLC50 (the source's name) (converted); for TGI: read-out: pTGI (converted)
MCF7 = test: Growth inhibition of human MCF7 cells after 48 hrs by sulforhodamine B assay; settings: MCF7, 48 h; for TGI: read-out: pTGI (converted)
[1] = Growth inhibition of human Hs 578T cells after 48 hrs by sulforhodamine B assay; settings: for CC50: read-out: pLC50 (the source's name) (converted); for TGI: read-out: pTGI (converted)

With `COc1cc(/C=C/c2cc(F)c3c(c2)C[C@@H]2C(C)(C)[C@H](O)CC[C@@]2(C)O3)cc(O)c1C/C=C(\C)CCC=C(C)C` the GI50 (CCRF-CEM) was 1.86 µM, the LC50 (CCRF-CEM) was over 100 µM and the TGI (CCRF-CEM) was 4.37 µM. It also gave a GI50 (HL-60(TB)) of 1.82 µM, a CC50 (HL-60(TB)) of over 100 µM and a TGI (HL-60(TB)) of 5.5 µM. The GI50 (K562) was 2.4 µM, the LC50 (K562) was over 100 µM and the GI50 (RPMI-8226) was 2.04 µM. For the same compound, the LC50 (RPMI-8226) was over 100 µM, the TGI (RPMI-8226) was 4.79 µM and the GI50 (EKVX) was 11.7 µM. For the same compound, the LC50 (50% lethal concentration) (EKVX) was 91.2 µM, the TGI (EKVX) was 33.1 µM and the GI50 (HOP-92) was 3.39 µM. For the same compound, the LC50 (HOP-92) was 57.5 µM, the TGI (HOP-92) was 12.6 µM and the GI50 (NCI-H23) was 2.09 µM. The LC50 (NCI-H23) was 20.9 µM, the TGI (NCI-H23) was 5.25 µM and the LC50 (A549) was 15.8 µM. For the same compound, the GI50 (A549; read-out: GI50) was 2.14 µM, the GI50 (A549; read-out: pGI50 (converted)) was 2.14 µM and the TGI (A549) was 4.9 µM. It also gave a GI50 (NCI-H460) of 1.86 µM, an LC50 (concentration killing 50% of cells) (NCI-H460) of 6.76 µM and a TGI (NCI-H460) of 3.55 µM. For the same compound, the GI50 (HCT-116) was 2.45 µM, the LC50 (HCT-116) was 20.4 µM and the TGI (HCT-116) was 6.03 µM. For the same compound, the GI50 (SF-268) was 10.5 µM, the LC50 (SF-268) was 63.1 µM and the TGI (SF-268) was 25.7 µM. It also gave an LC50 (SF-295) of 69.2 µM, a GI50 (SF-295; read-out: GI50) of 5.01 µM and a GI50 (SF-295; read-out: pGI50 (converted)) of 5.01 µM. It also gave a TGI (SF-295) of 21.4 µM, a GI50 (SF-539) of 3.89 µM and an LC50 (SF-539) of 43.7 µM. The TGI (SF-539) was 14.1 µM, the GI50 (SNB-19) was 12.6 µM and the LC50 (SNB-19) was 55 µM. The TGI (SNB-19) was 26.3 µM, the GI50 (SNB-75) was 2.95 µM and the LC50 (SNB-75) was 37.2 µM. It also gave a TGI (SNB-75) of 13.8 µM, a GI50 (Malme-3M) of 14.8 µM and an LC50 (Malme-3M) of 89.1 µM. It also gave a TGI (Malme-3M) of 36.3 µM, a GI50 (MDA-MB-435) of 13.2 µM and an LC50 (MDA-MB-435) of 63.1 µM. It also gave a TGI (MDA-MB-435) of 28.8 µM, a GI50 (SK-MEL-28) of 12 µM and a CC50 (SK-MEL-28) of 56.2 µM. The TGI (SK-MEL-28) was 25.7 µM, the GI50 (UACC-257) was 16.2 µM and the LC50 (UACC-257) was 93.3 µM. It also gave a TGI (UACC-257) of 38.9 µM, a GI50 (OVCAR-5) of 19.1 µM and an LC50 (OVCAR-5) of over 100 µM. For the same compound, the TGI (OVCAR-5) was 70.8 µM, the GI50 (OVCAR-8) was 4.37 µM and the LC50 (OVCAR-8) was 50.1 µM. For the same compound, the TGI (OVCAR-8) was 16.2 µM, the GI50 (SK-OV-3) was 17 µM and the LC50 (SK-OV-3) was 57.5 µM. For the same compound, the TGI (SK-OV-3) was 30.9 µM, the GI50 (UO-31) was 2.51 µM and the LC50 (UO-31) was 27.5 µM. The TGI (UO-31) was 6.46 µM, the GI50 (PC-3) was 5.13 µM and the CC50 (PC-3) was over 100 µM. The TGI (PC-3) was 25.1 µM, the GI50 (MCF7) was 13.8 µM and the LC50 (MCF7) was 64.6 µM. For the same compound, the TGI (MCF7) was 30.2 µM, the GI50 [1] was 8.71 µM and the CC50 [1] was over 100 µM. For the same compound, the TGI [1] was over 100 µM.

`COc1cc(/C=C/c2ccc3c(c2)C[C@@H]2C(C)(C)[C@H](O)CC[C@@]2(C)O3)cc(O)c1C/C=C(\C)CCC=C(C)C` showed a GI50 (CCRF-CEM) of 8.32 µM, an LC50 (CCRF-CEM) of over 100 µM and a TGI (CCRF-CEM) of over 100 µM. The GI50 (HL-60(TB)) was 13.8 µM, the CC50 (HL-60(TB)) was over 100 µM and the TGI (HL-60(TB)) was 57.5 µM. The GI50 (K562) was 5.5 µM, the LC50 (K562) was over 100 µM and the TGI (K562; read-out: pTGI (converted)) was 33.9 µM. The GI50 (RPMI-8226) was 3.09 µM, the LC50 (RPMI-8226) was over 100 µM and the TGI (RPMI-8226) was 14.5 µM. For the same compound, the GI50 (EKVX) was 14.5 µM, the LC50 (50% lethal concentration) (EKVX) was over 100 µM and the TGI (EKVX) was 57.5 µM. The GI50 (HOP-92) was 17.8 µM, the LC50 (HOP-92) was over 100 µM and the TGI (HOP-92) was 49 µM. The GI50 (NCI-H23) was 15.1 µM, the LC50 (NCI-H23) was 60.3 µM and the TGI (NCI-H23) was 30.2 µM. For the same compound, the LC50 (A549) was over 100 µM, the GI50 (A549; read-out: GI50) was 13.2 µM and the GI50 (A549; read-out: pGI50 (converted)) was 13.2 µM. The TGI (A549) was 39.8 µM, the GI50 (NCI-H460) was 7.41 µM and the LC50 (concentration killing 50% of cells) (NCI-H460) was 55 µM. It also gave a TGI (NCI-H460) of 21.9 µM, a GI50 (HCT-116) of 7.76 µM and an LC50 (HCT-116) of 45.7 µM. The TGI (HCT-116) was 20.4 µM, the GI50 (SF-268) was 14.8 µM and the LC50 (SF-268) was 81.3 µM. It also gave a TGI (SF-268) of 34.7 µM, an LC50 (SF-295) of 38.9 µM and a GI50 (SF-295; read-out: GI50) of 1.66 µM. The GI50 (SF-295; read-out: pGI50 (converted)) was 1.66 µM, the TGI (SF-295) was 5.89 µM and the GI50 (SF-539) was 4.17 µM. It also gave an LC50 (SF-539) of 57.5 µM, a TGI (SF-539) of 17.4 µM and a GI50 (SNB-19) of 15.5 µM. The LC50 (SNB-19) was 91.2 µM, the TGI (SNB-19) was 37.2 µM and the GI50 (SNB-75) was 5.37 µM. It also gave an LC50 (SNB-75) of over 100 µM, a TGI (SNB-75) of 42.7 µM and a GI50 (Malme-3M) of 17.8 µM. It also gave an LC50 (Malme-3M) of 91.2 µM, a TGI (Malme-3M) of 40.7 µM and a GI50 (MDA-MB-435) of 17.4 µM. It also gave an LC50 (MDA-MB-435) of 81.3 µM, a TGI (MDA-MB-435) of 38 µM and a GI50 (SK-MEL-28) of 16.2 µM. It also gave a CC50 (SK-MEL-28) of 69.2 µM, a TGI (SK-MEL-28) of 33.1 µM and a GI50 (UACC-257) of 22.9 µM. It also gave an LC50 (UACC-257) of over 100 µM, a TGI (UACC-257) of 55 µM and a GI50 (OVCAR-5) of 27.5 µM. For the same compound, the LC50 (OVCAR-5) was over 100 µM, the TGI (OVCAR-5) was 79.4 µM and the GI50 (OVCAR-8) was 25.1 µM. The LC50 (OVCAR-8) was over 100 µM, the TGI (OVCAR-8) was 74.1 µM and the GI50 (SK-OV-3) was 22.9 µM. The LC50 (SK-OV-3) was over 100 µM, the TGI (SK-OV-3) was over 100 µM and the GI50 (UO-31) was 5.01 µM. It also gave an LC50 (UO-31) of 64.6 µM, a TGI (UO-31) of 20 µM and a GI50 (PC-3) of 8.51 µM. It also gave a CC50 (PC-3) of over 100 µM, a TGI (PC-3) of 56.2 µM and a GI50 (MCF7) of 16.6 µM. It also gave an LC50 (MCF7) of 79.4 µM, a TGI (MCF7) of 36.3 µM and a GI50 [1] of 8.71 µM. The CC50 [1] was over 100 µM and the TGI [1] was 93.3 µM.
